# From ChEMBL document CHEMBL1146087, “1,4-Benzodiazepines as inhibitors of respiratory syncytial virus” (J Med Chem, 2006)
# Key:
# HEp-2 = assay: Cytotoxicity against Hep2 cell at 50 uM; format: functional, cell-based; settings: Homo sapiens
# Summary of the method: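 Run alongside the whole-cell antiviral XTT assay, without virus, to measure compound toxicity to the cells. The read-out is XTT.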
# [1] = tested on: Respiratory syncytial virus; assay: Antiviral activity against RSV RSS in Hep2 cells by whole cell XTT assay; format: functional, organism-based; settings: human respiratory syncytial virus, HEp-2
# Summary of the method: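 Primary whole-cell assay with XTT read-out of infected cells. Parallel cultures without virus were run to measure compound cytotoxicity. IC50 values were derived.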
# [2] = Cmax in Sprague-Dawley rat at 20 mg/kg, po; format: ADME, organism-based; design: dose 20 mg/kg, route oral; settings: in vivo
# [3] = Apparent oral clearance in Sprague-Dawley rat at 20 mg/kg, po; format: ADME, organism-based; design: dose 20 mg/kg, route oral; settings: in vivo
# [4] = Tmax in Sprague-Dawley rat at 20 mg/kg, po; format: ADME, organism-based; design: dose 20 mg/kg, route oral; settings: in vivo
# Rattus norvegicus = assay: Volume of distribution in Sprague-Dawley rat at 20 mg/kg, po; format: ADME, organism-based; design: dose 20 mg/kg, route oral; settings: in vivo
# [5] = Half life in Sprague-Dawley rat at 20 mg/kg, po; format: ADME, organism-based; design: dose 20 mg/kg, route oral; settings: in vivo
# [6] = Tmax in Sprague-Dawley rat at 2 mg/kg, po; format: ADME, organism-based; design: dose 2 mg/kg, route oral; settings: in vivo
# [7] = Cmax in Sprague-Dawley rat at 2 mg/kg, po; format: ADME, organism-based; design: dose 2 mg/kg, route oral; settings: in vivo
# [8] = Oral bioavailability in Sprague-Dawley rat at 2 mg/kg, po; format: ADME, organism-based; settings: in vivo
# [9] = Half life in Sprague-Dawley rat at 2 mg/kg, iv; format: ADME, organism-based; design: dose 2 mg/kg, route intravenous; settings: in vivo
# [10] = Tmax in Sprague-Dawley rat at 2 mg/kg, iv; format: ADME, organism-based; design: dose 2 mg/kg, route intravenous; settings: in vivo
# [11] = Cmax in Sprague-Dawley rat at 2 mg/kg, iv; format: ADME, organism-based; design: dose 2 mg/kg, route intravenous; settings: in vivo
# [12] = Clearance in Sprague-Dawley rat at 2 mg/kg, iv; format: ADME, organism-based; design: dose 2 mg/kg, route intravenous; settings: in vivo
# [13] = Volume of distribution in Sprague-Dawley rat at 2 mg/kg, iv; format: ADME, organism-based; design: dose 2 mg/kg, route intravenous; settings: in vivo, read-out: Vdss
Compound,Activity (HEp-2),IC50 [1],also measured
CCN(CC)C(=O)NC1N=C(c2ccccc2)c2ccccc2NC1=O (centres undefined),Not toxic,20.7 µM,–
COc1ccc(F)cc1C(=O)NC1N=C(c2ccccc2)c2ccccc2NC1=O (centres undefined),Not toxic,1.5 µM,Cmax [2]: 10.3 ng/mL; CL/F [3]: 981 mL/min/kg; Tmax [4]: 200 min
CC(C)C(=O)NC1N=C(c2ccccc2)c2ccccc2NC1=O (centres undefined),Not toxic,9.5 µM,–
COc1ccccc1C(=O)NC1N=C(c2ccc(C(F)(F)F)cc2)c2ccccc2NC1=O (centres undefined),Not toxic,> 50 µM,–
O=C1Nc2ccccc2C(c2ccccc2)=NC1N1CCOCC1 (centres undefined),Not toxic,> 50 µM,–
COc1cc(Cl)ccc1C(=O)NC1N=C(c2ccccc2)c2ccccc2NC1=O (centres undefined),Not toxic,5.9 µM,Cmax [2]: 273 ng/mL; Vdss (Rattus norvegicus): 98.3 L/kg; half-life [5]: 162 min; CL/F [3]: 288 mL/min/kg; Tmax [4]: 60 min
O=C1Nc2ccccc2C(c2ccccc2)=NC1NC(=O)N1CCOCC1 (centres undefined),Not toxic,9.7 µM,–
COc1cccc(C(=O)NC2N=C(c3ccccc3)c3ccccc3NC2=O)c1 (centres undefined),Not toxic,6.6 µM,–
O=C1Nc2ccccc2C(c2ccccc2)=NC1NC(=O)C1CCCO1 (centres undefined),Not toxic,17.4 µM,–
CN(C)c1ccccc1C(=O)NC1N=C(c2ccccc2)c2ccccc2NC1=O (centres undefined),Not toxic,4.8 µM,–
COc1ccc2c(c1)C(c1ccccc1)=NC(NC(=O)c1ccccc1OC)C(=O)N2 (centres undefined),Not toxic,> 50 µM,–
CN1C(=O)C(NC(=O)Nc2ccccc2F)N=C(c2ccccc2)c2ccccc21 (centres undefined),Not toxic,> 50 µM,–
O=C(NC1N=C(c2ccccc2)c2ccccc2NC1=O)c1cccc(C(F)(F)F)c1 (centres undefined),Not toxic,7.5 µM,–
CNc1ccccc1C(=O)NC1N=C(c2ccccc2)c2ccccc2NC1=O (centres undefined),Not toxic,9.6 µM,–
COc1ccc(C(=O)NC2N=C(c3ccccc3)c3ccccc3NC2=O)cc1 (centres undefined),Not toxic,3.6 µM,–
O=C(NC1N=C(c2ccccc2)c2ccccc2NC1=O)c1cccc([N+](=O)[O-])c1 (centres undefined),Not toxic,7.4 µM,–
CCN(CC)C1N=C(c2ccccc2)c2ccccc2NC1=O (centres undefined),Not toxic,> 50 µM,–
O=C(NC1N=C(c2cccc(C(F)(F)F)c2)c2ccccc2NC1=O)c1ccco1 (centres undefined),Not toxic,18.8 µM,–
COc1ccccc1C(=O)NC1N=C(c2ccccc2F)c2cc(Cl)ccc2NC1=O (centres undefined),Not toxic,26.2 µM,–
COc1ccccc1C(=O)NC1N=C(c2cccc(C(F)(F)F)c2)c2ccccc2NC1=O (centres undefined),Not toxic,16.7 µM,–
O=C(NC1N=C(c2ccccc2)c2ccccc2NC1=O)c1cccs1 (centres undefined),Not toxic,5.6 µM,–
O=C(NC1N=C(c2ccccc2)c2ccccc2NC1=O)c1ccccc1CN1CCOCC1 (centres undefined),Not toxic,20.7 µM,–
COc1cc2c(cc1OC)C(c1ccccc1)=NC(NC(=O)c1ccccc1OC)C(=O)N2 (centres undefined),Not toxic,> 50 µM,–
O=C(NC1N=C(c2ccccc2)c2ccccc2NC1=O)c1ccccc1C1CCCCC1 (centres undefined),Not toxic,> 50 µM,–
O=C(NC1N=C(c2ccccc2)c2ccccc2NC1=O)c1ccccc1 (centres undefined),Not toxic,5.5 µM,–
COc1ccccc1C(=O)NC1N=C(c2ccccc2)c2cc(Cl)ccc2NC1=O (centres undefined),Not toxic,6.1 µM,–
COc1cc(S(C)(=O)=O)ccc1C(=O)NC1N=C(c2ccccc2)c2ccccc2NC1=O (centres undefined),Not toxic,2 µM,–
COc1ccccc1C(=O)NC1N=C(c2ccccc2)c2ccc(C)cc2NC1=O (centres undefined),Not toxic,19.2 µM,–
COc1ccccc1C(=O)NC1N=C(c2ccccc2)c2ccccc2NC1=O (centres undefined),Not toxic,2.3 µM,Tmax [6]: 48 min; Cmax [7]: 19.3 ng/mL; bioavailability [8]: 4%; half-life [9]: 24 min; Tmax [10]: 4.8 min; Cmax [11]: 798 ng/mL; clearance [12]: 71.2 mL/min/kg; Vd [13]: 2.4 L/kg
